# Myeloid diff MLP: promotes myeloid progenitor differentiation | ER-HoxA9 myeloid progenitors, lysozyme-GFP differentiation, flow cytometry | calls only at 10 µM | 360,000 tested, 1% active | AID 624256;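 active means normalized GFP-positive differentiation at or above the plate's own cutoff, the solvent-only control mean plus 3 SD; inconclusive means no clear call, values can overlap the other calls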;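 further: cells exposed to compound for four days before flow analysis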
# NR2E3 ag-1: human photoreceptor-specific nuclear receptor agonism | Q9Y5X4 | CHO-S Gal4-NCOR/VP16-NR2E3 two-hybrid, luciferase | inhibition of corepressor binding, % at 3.98 µM | 360,000 tested, 0.35% active | AID 602229;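 active means inhibition above the mean of all tested compounds plus 3 SD, cut at about 70% in these data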;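 further: 0% = DMSO with NR2E3 transfected cells and 100% = cells lacking NR2E3 construct; higher means lower luciferase signal from less NR2E3 corepressor binding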
# Target sequence (Q9Y5X4 whole entry, looked up, the tested form may be a part): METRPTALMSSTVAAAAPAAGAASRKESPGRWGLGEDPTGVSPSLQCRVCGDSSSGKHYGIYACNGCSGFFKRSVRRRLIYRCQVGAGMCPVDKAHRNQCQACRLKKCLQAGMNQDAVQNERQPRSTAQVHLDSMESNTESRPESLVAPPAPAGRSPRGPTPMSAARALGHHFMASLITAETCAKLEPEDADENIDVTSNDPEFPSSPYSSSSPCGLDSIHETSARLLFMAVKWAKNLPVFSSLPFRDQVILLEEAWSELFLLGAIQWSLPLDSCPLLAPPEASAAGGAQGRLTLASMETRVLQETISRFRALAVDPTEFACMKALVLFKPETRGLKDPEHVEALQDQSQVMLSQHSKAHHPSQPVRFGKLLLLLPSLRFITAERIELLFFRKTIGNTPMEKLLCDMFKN
# FXN GAA850 act: activators of GAA850 frataxin (FXN) promoter; 360,000 tested, 0.56% active; HEK293 lucGAA850 FXN promoter luciferase reporter, 24 h; percent of 10 µM SAHA response; activation, % at 6 µM;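 active means activation above the average of all compounds screened plus 3 SD, cutoff fixed separately per campaign, cut at about 7.5% in these data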;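 further: 0% = DMSO wells and 100% = 10 µM SAHA wells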
# T cell HTS: modulates CD8 T cell binding to vesicles; 2C CD8+ T cell-vesicle binding, flow cytometry; stronger effect = lower value; response (vesicle binding), % at 7 µM; 330,000 tested, 0.068% active;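 active means response, share of CD8 T cells binding vesicles, and their 90th percentile fluorescence all below set limits, cut at about 80% in these data, passing the limit was not always enough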;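 further: values below 100% mean blocked vesicle binding to the CD8+ T cells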
#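 Assay system: 2C TCR transgenic mouse naive CD8+ T cells, MACS-purified | Read-out: CD8+ gate FL2 mean fluorescence as % of same-row positive control | Signal: High-throughput flow cytometry with anti-B7-1 and anti-CD8 staining | Timing: Binding step 1.5 h, 37 °C, antibody labelling 20 min, ice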
# NR2E3 ag-2: NR2E3 (human) agonism; GST-NR2E3/biotin-RetCOR TR-FRET, 1536-well; inhibition of corepressor binding, % at 4.78 µM; 320,000 tested, 0.12% active; AID 2300;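 active means percent inhibition above the cutoff of mean plus 3 SD of all tested compounds, set per screening campaign, cut at about 20% in these data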;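 further: 0% = DMSO wells and 100% = biotin wells as full block of FRET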
#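 Assay system: NR2E3–RetCOR corepressor complex. Quantity: 1.35 nM GST-NR2E3. Buffer or medium: pH 7.5 Tris-based buffer. Reagent: biotinylated RetCOR corepressor at 7 nM final. Schedule: 5 h at 4 °C. Detection: TR-FRET, emission read at 617 and 671 nm. Replicates: one well per compound, singlicate testing.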
# * marks the source's active call; other numbers are inactive results; i = inactive; u = inconclusive; x = no result shown; + = active, no number; ! = not active in a repeat. Sampled rows, rich in hits. Any-hit rate of the full collection: about 2%.
SMILES,Myeloid diff MLP,NR2E3 ag-1,FXN GAA850 act,T cell HTS,NR2E3 ag-2
CN1CCN(c2ccccc2NC(=O)c2cc3ccccc3o2)CC1,+,7,3,287,-3
CC(C)CC1C(C#N)=C(N)Oc2n[nH]c(-c3ccccc3)c21 (stereo not given),i,-23,-2,44*,-4
CC(=O)OCCCN1c2ccccc2Nc2nnc(-c3ccccc3)cc21,+,-99,1,355,0
Cc1ccnn1CC(=O)N/N=C/c1cccs1,i,-1,1,225,-1
CN(Cc1ccccc1)C(=O)COC(=O)CCN1C(=O)C2CC=CCC2C1=O (stereo not given),i,-12,-2,360,0
COc1ccc(N2CCN(CCN3C(=O)c4ccccc4C3=O)CC2)cc1,i,-31,4,573,-1
CCC(=O)NC(c1cc(Cl)c2ccccc2c1O)C(C)C (stereo not given),+,12,-2,265,0
CCn1c(CC(=O)Nc2ccccc2Cl)nnc1SCC(=O)NC1CCCC1,i,-36,2,228,1
O=C(NCc1ccco1)/C(=C/c1ccc(C(F)(F)F)cc1)c1nc2ccccc2[nH]1,i,10,3,360,1
Cc1ccc(S(=O)(=O)Nc2nc3ccccc3nc2N2CCOCC2)cc1,i,0,0,265,x
COc1cc(/C=C(\C#N)c2nc3ccccc3o2)ccc1O,+,30,2,398,-1
O=C(Nc1nc2ccccc2s1)C1c2ccccc2Oc2ccccc21,+,1,-3,165,3
COc1cccc(C(=O)c2c(-c3ccccc3)ncc3cc(OC)c(OC)cc23)c1,i,-37,-2,x,x
COc1ccc(S(=O)(=O)N2CCCCC2)cc1C(=O)N1CCCC1,i,-9,0,0.0*,x
COCCCNc1c2c3c(cccc3[nH]c1=O)C(=O)c1ccccc1-2,+,-30,-4,446,0
CNC(=O)COC(=O)c1cc(SC)ccc1Cl,+,-14,1,373,-2
Cc1c(N=C/C=C2/N(C)c3ccccc3C2(C)C)c(=O)n(-c2ccccc2)n1C,+!,-19,-2,216,2
CCCN1C(=O)/C(=C/C=C2\N(CC)c3ccccc3C2(C)C)SC1=S,+,-34,-1,454,5
CCOC(=O)c1cc2c(ccn2C)n1CC(=O)N(Cc1ccccc1)c1ccccc1,+,5,1,770,3
Cc1ccc(NC(=O)CSCC(=O)Nc2nnc(C)s2)cc1,i,-10,0,344,-1
CC(C)(C)n1nnnc1C(c1ccccc1)N1CCN(C/C=C/c2ccccc2)CC1 (stereo not given),+,-3,x,x,x
CCC(C)(C)C1CCc2nc3ccccc3c(C(=O)OC(C)C(=O)Nc3c(C)n(C)n(-c4ccccc4)c3=O)c2C1 (stereo not given),+,9,1,364,-1
Cc1ccc(S(=O)(=O)N2CC(O)C2)cc1,i,-27,1,493,2
Cc1sc2nc3ccc(NCc4ccco4)nn3c(=O)c2c1C,+,9,1,308,0
COc1ccc(Nc2cc(C(=O)NC3CCCC3)c3ccccc3n2)c(OC)c1,i,0,-2,172,-3
SMILES,Myeloid diff MLP,NR2E3 ag-1,FXN GAA850 act,T cell HTS,NR2E3 ag-2
Cc1ccnn1CC(=O)N/N=C/c1ccc([N+](=O)[O-])s1,+,-29,-1,470,-1
Cc1ccc(C)c(CNc2ccc(S(=O)(=O)N3CCCCC3)cc2)c1,i,43,3,303,1
COC(=O)Cc1ccc(NC(=S)NCCSc2ccc(Cl)cc2)cc1,i,-20,-1,314,1
c1cncc(CNc2ncnc3sccc23)c1,i,3,-1,366,0
Cc1ccc(OC(=O)N(C)C[C@@H]2OCc3cn(nn3)CCCC(=O)N([C@H](C)CO)C[C@H]2C)cc1,i,-18,0,x,x
CC(C)(C)C(=O)N1CCN(c2ccc3c(c2)C2CC3CCN2C(=O)OCc2ccccc2)CC1 (stereo not given),i,-4,x,x,x
CCN(CC)C(=O)[C@H]1CC(CC(=O)NC(C)(C)C)C(=O)N2CCc3c([nH]c4ccccc34)[C@]12C (stereo not given in full),i,-17,-4,200,x
CCSc1nc(N)c2c(C)c(C)sc2n1,i,-26,4,232,2
CCCN(C(=O)C1CCN(S(=O)(=O)c2ccc(OC)c(OC)c2)CC1)C1CCS(=O)(=O)C1 (stereo not given),i,-13,2,161,1
Cc1cc(C)n(CC(O)Cn2c(C)c(C)c3ccccc32)n1 (stereo not given),+,-10,-3,360,1
C[C@H]1[C@H](C)CC[C@]2(C(=O)O)CC[C@]3(C)C(=CC[C@@H]4[C@@]5(C)C[C@@H](O)[C@H](O)C(C)(C)[C@@H]5CC[C@]43C)[C@H]12,i,94*,-2,771,3
CCOC1=C2[C@@H](CN(S(=O)(=O)c3ccc(C)cc3)[C@H]2c2cccc3ccccc23)[C@H]2C(=O)N(C3CCCCC3)C(=O)[C@H]2C1,i,12,x,x,x
CCCNC(=O)C1(C)CCN(Cc2ccc(-n3ccnc3)cc2)C1 (stereo not given),i,-8,1,x,x
Cc1ccc(OCC(=O)c2cc(C)n(-c3cc(C)on3)c2C)c([N+](=O)[O-])n1,+,21,-1,x,x
CCCCC(c1nc2ccccc2[nH]1)N(C(=O)c1ccccc1)c1ccccc1[N+](=O)[O-] (stereo not given),i,23,x,x,x
COc1cc(CN2C[C@@H](CO)O[C@@H](n3cnc4c(NC5CCCC5)ncnc43)C2)cc(OC)c1OC,i,2,0,x,x
COC(=O)C[C@@H]1C[C@H]2c3cc(NS(C)(=O)=O)ccc3O[C@H]2[C@H](CO)O1,i,-8,1,x,x
CN(C)CCNC(=O)/C(=C/c1ccc(-c2ccc(Cl)cc2Cl)o1)NC(=O)c1ccccc1,+,4,3,175,-5
C[C@H](CO)N1C[C@H](C)[C@@H](CN(C)C(=O)NC2CCCCC2)Oc2ccc(NS(=O)(=O)c3cccs3)cc2C1=O,i,-19,-1,299,x
O=C(c1cc2sccc2n1Cc1ccccc1)N1CCN(c2nc3ccccc3s2)CC1,i,80*,-5,506,3
CC(=O)Nc1ccc(NC(=O)CSc2ccc(-c3cccnc3)nn2)cc1,i,-6,-1,676,3
COC(=O)c1ccc(C2C(C(=O)c3cc4ccccc4o3)=C(O)C(=O)N2CCCN(C)C)cc1 (stereo not given),i,-20,0,194,11
C/C(=N\NC(=S)Nc1cc(S(=O)(=O)N2CCOCC2)ccc1Cl)c1ccc(N2CCOCC2)cc1,+,-25,0,353,2
O=C(NCCN1CCCCC1)c1cccc2c1C(=O)c1ccc(N3CCCC3)cc1S2(=O)=O,+,14,-1,341,x
Cc1csc(=O)n1CC(=O)OCC(=O)NNC(=O)c1ccccc1,i,7,-1,268,-1
COc1ccc(/C=C/c2ccc3ccccc3[n+]2C)cc1OC,+,-91,4,694,1
CCCCCCCCN1C(=O)[C@H](CC(=O)NCC2CCCCC2)C[C@@]2(C(=O)OCC)CCC=C12,i,x,x,x,x
N/C(Cc1nc2ccccc2s1)=N\O,+,-20,1,217,0
COC(=O)CSc1cc([N+](=O)[O-])ccc1NC(=O)OC,+,-9,-1,879,1

# Assay outcomes deposited in PubChem by several laboratories.
